The text below walks through data of publication PMC3361572 (Chemistry & biology, 2012).

For test [1], the target named is T1, FAAH (Mus musculus, UniProt O08914).
T1 sequence (O08914 1-579): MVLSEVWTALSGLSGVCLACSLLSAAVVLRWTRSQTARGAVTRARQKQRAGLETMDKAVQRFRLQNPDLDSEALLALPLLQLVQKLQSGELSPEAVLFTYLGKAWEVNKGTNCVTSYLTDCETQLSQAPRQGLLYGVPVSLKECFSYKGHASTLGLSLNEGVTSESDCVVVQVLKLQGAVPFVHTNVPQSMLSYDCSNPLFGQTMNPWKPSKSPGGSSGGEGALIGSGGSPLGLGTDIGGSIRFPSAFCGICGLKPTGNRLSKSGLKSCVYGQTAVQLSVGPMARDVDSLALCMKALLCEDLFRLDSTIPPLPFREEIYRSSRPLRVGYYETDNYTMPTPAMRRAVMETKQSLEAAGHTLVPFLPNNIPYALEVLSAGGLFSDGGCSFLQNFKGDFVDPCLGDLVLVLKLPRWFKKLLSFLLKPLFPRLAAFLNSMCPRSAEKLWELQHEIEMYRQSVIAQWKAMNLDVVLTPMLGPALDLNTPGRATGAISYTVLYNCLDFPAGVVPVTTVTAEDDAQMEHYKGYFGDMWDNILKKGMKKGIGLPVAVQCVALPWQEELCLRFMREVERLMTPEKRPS
The test can be described thus: competitive ABPP, mouse brain membrane proteome. Format: biochemical. The settings on record: mouse brain proteome, concentration range tested 0.001–50 μM. In short, it runs like this: (§1)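 Brain (mouse or rat) or mouse lung proteomes were preincubated with the test compound, then treated with the serine hydrolase probe FP-Rh. Samples were separated by SDS-PAGE and read by in-gel fluorescence scanning. Inhibition was taken as reduced FP-Rh labelling of MAGL, ABHD6, FAAH or CES bands, and IC50 values were calculated from quantified gel bands. Three independent experiments.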

Test [2] has as its target T2, ABHD6 (Mus musculus, UniProt Q8R2Y0).
T2 sequence (Q8R2Y0 1-336): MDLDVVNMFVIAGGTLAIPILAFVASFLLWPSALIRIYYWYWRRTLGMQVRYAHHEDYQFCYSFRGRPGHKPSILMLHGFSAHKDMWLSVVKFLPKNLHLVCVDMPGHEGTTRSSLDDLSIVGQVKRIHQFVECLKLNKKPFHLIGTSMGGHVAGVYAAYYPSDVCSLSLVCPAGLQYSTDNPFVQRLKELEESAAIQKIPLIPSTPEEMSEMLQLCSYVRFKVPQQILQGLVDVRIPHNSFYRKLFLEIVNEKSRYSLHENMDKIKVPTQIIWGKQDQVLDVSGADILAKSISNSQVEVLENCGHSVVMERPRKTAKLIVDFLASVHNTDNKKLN
The test can be described thus: competitive ABPP, mouse brain membrane proteome. Format: biochemical. The settings on record: mouse brain serine hydrolase activities, full ABPP gel. In short, it runs like this:
as §1

A further test deals with T3, hFAAH (Homo sapiens, UniProt O00519).
T3 sequence (O00519 1-579): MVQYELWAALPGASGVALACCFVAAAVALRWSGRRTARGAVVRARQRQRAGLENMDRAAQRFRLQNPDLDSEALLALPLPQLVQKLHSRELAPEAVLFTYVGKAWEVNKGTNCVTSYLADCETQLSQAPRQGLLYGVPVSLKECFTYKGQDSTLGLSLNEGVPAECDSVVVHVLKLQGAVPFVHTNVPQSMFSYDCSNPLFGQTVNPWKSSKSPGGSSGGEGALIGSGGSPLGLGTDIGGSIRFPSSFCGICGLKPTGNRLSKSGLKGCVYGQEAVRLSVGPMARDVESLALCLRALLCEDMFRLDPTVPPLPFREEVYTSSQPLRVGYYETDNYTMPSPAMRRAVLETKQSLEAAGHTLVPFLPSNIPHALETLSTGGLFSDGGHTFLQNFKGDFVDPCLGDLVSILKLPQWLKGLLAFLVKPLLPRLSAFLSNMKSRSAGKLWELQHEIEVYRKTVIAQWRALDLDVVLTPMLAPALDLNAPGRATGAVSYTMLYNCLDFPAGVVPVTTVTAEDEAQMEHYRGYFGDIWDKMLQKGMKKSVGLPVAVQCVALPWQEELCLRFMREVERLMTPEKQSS
The test can be described thus: competitive ABPP, proteomes of transiently transfected HEK293T cells. Format: biochemical.

For test [3], the target named is T1, FAAH. Briefly: AEA substrate assay in mouse brain proteomes. Format: biochemical. In short, it runs like this: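 Mouse brain proteome was treated with test compound. FAAH activity was read as hydrolysis of AEA substrate. Data are means ± SEM of three independent experiments.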
Test [4] has as its system brain 2-AG, AA, AEA, PEA, OEA. Briefly: brain lipid profile of inhibitor-treated mice. Format: in vivo, mouse.
The target in test [5] is T1, FAAH. Briefly: AEA hydrolytic activity of brain tissue from treated mice. Format: in vivo. Particulars: KML29-treated mice, 1–40 mg kg^−1 p.o. In short, it runs like this: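 C57Bl/6 mice were dosed orally with the test compound (1–40 mg kg−1) or vehicle. The compound was dissolved in PEG by prolonged sonication and mild heating. Mice were killed after 4 h. Brain was analysed for 2-AG, AA, AEA, PEA and OEA, and brain proteomes for residual AEA and 2-AG hydrolysis (substrate assay). n = 3 mice/group, means ± SEM, compared with vehicle-treated mice.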

The target in test [6] is T4, ABHD6 (Rattus norvegicus, UniProt Q5XI64).
T4 sequence (Q5XI64 1-337): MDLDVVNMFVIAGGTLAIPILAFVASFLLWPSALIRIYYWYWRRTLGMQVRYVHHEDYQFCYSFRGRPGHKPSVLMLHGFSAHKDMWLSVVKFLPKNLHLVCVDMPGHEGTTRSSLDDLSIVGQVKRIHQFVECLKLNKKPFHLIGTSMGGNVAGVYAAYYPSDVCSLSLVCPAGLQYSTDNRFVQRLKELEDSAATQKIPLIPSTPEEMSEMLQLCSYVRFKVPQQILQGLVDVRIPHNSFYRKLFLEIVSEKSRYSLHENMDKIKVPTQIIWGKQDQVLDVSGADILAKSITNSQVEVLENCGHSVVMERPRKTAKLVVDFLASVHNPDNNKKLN
Briefly: competitive ABPP of brain from KML29-treated rats. Format: in vivo. Particulars: Wistar rats, 1–40 mg kg^−1 i.p., 4 h. In short, it runs like this: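 Wistar rats were injected i.p. with the test compound (1–40 mg kg−1) or vehicle. Vehicle was saline:emulphor:ethanol 18:1:1, with prolonged sonication and mild heating to dissolve. Rats were killed at 4 h. Brain, liver, lung and spleen proteomes were labelled with FP-Rh, separated by SDS-PAGE and scanned for in-gel fluorescence. Inhibition was scored as reduced probe labelling. n = 3 rats/group.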

“Also recorded” adds a separate entry of the source.

Consider `O=C(OC(C(F)(F)F)C(F)(F)F)N1CCC(C(O)(c2ccc3c(c2)OCO3)c2ccc3c(c2)OCO3)CC1` [KML29], for which the “FAAH inhibition / cross-reactivity (gel-based ABPP)” value on FAAH [1] was “No inhibition of FAAH was detected; also recorded: complete selectivity for MAGL over FAAH”. For the same compound, the “concentrations with inhibition of ABHD6” value at ABHD6 [2] was above 1 µM. At hFAAH (lysates of HEK293T cells transfected with hFAAH), the “cross-reactivity with hFAAH (competitive ABPP)” value is reported as “no-detectable cross-reactivity with hFAAH”. In addition, the IC50 (commonly the concentration that inhibits the measured activity by half) at hFAAH (read-out: IC50 (95% CI), human FAAH, competitive ABPP, transfected HEK293T cell proteome) was above 50 µM. Further, the “effect on AEA hydrolysis” value at FAAH [3] is “did not affect AEA hydrolysis at any concentration tested”. Also, the “brain 2-AG and NAE levels, chronic dosing” value in test [4] (40 mg kg^−1 p.o., six days) is reported as “selectively raise 2-AG, but not NAE levels”. Also, in test [4] (20 and 40 mg kg^−1 p.o., 4 h), the “peak increase in brain 2-AG over vehicle controls” value is listed as ~ 10 fold. Also, the “brain levels of AEA, PEA and OEA” value in test [4] (all tested doses p.o., 4 h) is listed as “unaltered”. In addition, in test [4] (doses as low as 5 mg kg^−1 p.o., 4 h), the “change in brain 2-AG” value is given as “significant elevations”. Besides, in test [4] (p.o., 4 h, concomitant with 2-AG elevations), the “change in brain arachidonic acid (AA)” value is “significant reductions”. Also, the “time of maximal elevations of 2-AG and reductions of AA in brain” value in test [4] (single oral dose 20 mg kg^−1) worked out at 1 h. The “brain AEA levels during time course” value in test [4] (single oral dose 20 mg kg^−1, 24 h period) is “unaltered”. In addition, on FAAH [5], the “residual FAAH activity in brain proteomes (substrate assay)” value is on record as “lack of any effect on FAAH”. Further, the “cross-reactivity with brain ABHD6” value at ABHD6 [6] is reported as “without any detectable cross-reactivity”.
